Where only a bound is given, the exact number is not on record here.

The source of these data is ChEMBL document CHEMBL1933000, “Design, synthesis and antitumor activity of 4-aminoquinazoline derivatives targeting VEGFR-2 tyrosine kinase” (Bioorg Med Chem Lett, 2012).

The test system of series [1] is HUVEC. The series is described as follows: Antiproliferative activity against VEGF-stimulated HUVEC after 48 hrs by sulforhodamine B assay. Conditions: Homo sapiens. On the technique in general: Sulforhodamine B stains cellular protein and so reports cell mass.
In series [2] the target is Vascular endothelial growth factor receptor 2 (Homo sapiens, UniProt P35968). Kind of series: Inhibition of human GST-tagged VEGFR2 intracellular domain using biotin-aminohexyl-EEEEYFELVAKKKK-NH2 as substrate after 30 mins by HTRF assay. Background: Time-resolved FRET reads energy transfer from a long-lived donor to a nearby acceptor.
The target of series [3] is Vascular endothelial growth factor receptor 1 (Homo sapiens, UniProt P17948). Kind of series: Inhibition of VEGFR1.
Series [4] deals with Vascular endothelial growth factor receptor 3 (Homo sapiens, UniProt P35916). Kind of series: Inhibition of VEGFR3.
For series [5], the target named is Platelet-derived growth factor receptor alpha (Homo sapiens, UniProt P16234). Kind of series: Inhibition of PDGFRalpha.
For series [6], the target named is Fibroblast growth factor receptor 1 (Homo sapiens, UniProt P11362). The series is described as follows: Inhibition of FGFR1.
The target in series [7] is Angiopoietin-1 receptor (Homo sapiens, UniProt Q02763). The series is described as follows: Inhibition of Tie2.
Series [8] has as its target Receptor tyrosine-protein kinase erbB-2 (Homo sapiens, UniProt P04626). The series is described as follows: Inhibition of HER2.
A short description of series [9]: Inhibition of AKT.
Series [10] deals with Cyclin-dependent kinase 1 (Homo sapiens, UniProt P06493). The series is described as follows: Inhibition of CDK1.
The subject of series [11] is HepG2. Kind of series: Antitumor activity against human HepG2 cells xenografted in BALB/c nude mouse assessed as tumor growth inhibition at 20 mg/kg, po qd at 3 doses for 15 days. It counts as functional. Conditions: HepG2, 360 h, read-out: TGI. An outline of the steps:
(§1)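 HepG2 hepatocarcinoma cells (1 × 10⁷) implanted sc in the flank of BALB/c-nu mice. Once-daily oral dosing of compound or vehicle began five days after implantation and ran 15 days at 20, 50 or 100 mg/kg. Tumor growth followed; %TGI; mean and SE, n = 8.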
(A xenograft is tissue or cells of one species grown in another, often human tumour cells in immunodeficient mice.)

Series [12] relates to HepG2. Kind of series: Antitumor activity against human HepG2 cells xenografted in BALB/c nude mouse assessed as tumor growth inhibition at 50 mg/kg, po qd at 3 doses for 15 days. The format is functional. As to conditions: HepG2, 360 h, read-out: TGI. The method in brief: as §1
The subject of series [13] is HepG2. The series is described as follows: Antitumor activity against human HepG2 cells xenografted in BALB/c nude mouse assessed as tumor growth inhibition at 100 mg/kg, po qd at 3 doses for 15 days. Conditions: HepG2, 360 h, read-out: TGI. It counts as functional. The method in brief: as §1
The subject of series [14] is Mus musculus. The series is described as follows: Toxicity in nude BALB/c mouse xenografted with human HepG2 cells assessed as clinically observable signs of toxicity at 100 mg/kg, po qd at 3 doses for 15 days. It counts as organism-based. Also noted: dose 100 mg/kg, route oral. As to conditions: in vivo, 360 h. An outline of the steps: (§2)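 BALB/c-nu mice bearing sc flank HepG2 xenografts received oral compound once daily for 15 days, top dose 100 mg/kg, starting five days after implantation. Animals were watched for clinically observable toxicity signs and for body weight loss; n = 8.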

Series [15] relates to Mus musculus. Kind of series: Toxicity in nude BALB/c mouse xenografted with human HepG2 cells assessed as weight loss at 100 mg/kg, po qd at 3 doses for 15 days. It counts as organism-based. More on the design: dose 100 mg/kg, route oral. As to conditions: in vivo, 360 h. An outline of the steps:
as §2

Series [16] deals with HepG2. The series is described as follows: Antitumor activity against human HepG2 cells xenografted in BALB/c nude mouse assessed as tumor growth inhibition administered as po qd at 3 doses for 15 days. The format is functional, organism-based. An outline of the steps: as §1
A short description of series [17]: Lipophilicity, log P of the compound. It counts as physicochemical. Conditions: octanol/water.
Series [18] can be described thus: Solubility of the compound in water. Conditions: buffer. It counts as physicochemical.
Series [19] is described as follows: Dissociation constant, pKa of the compound. It counts as physicochemical.

Chain of Platelet-derived growth factor receptor alpha (P16234 whole entry): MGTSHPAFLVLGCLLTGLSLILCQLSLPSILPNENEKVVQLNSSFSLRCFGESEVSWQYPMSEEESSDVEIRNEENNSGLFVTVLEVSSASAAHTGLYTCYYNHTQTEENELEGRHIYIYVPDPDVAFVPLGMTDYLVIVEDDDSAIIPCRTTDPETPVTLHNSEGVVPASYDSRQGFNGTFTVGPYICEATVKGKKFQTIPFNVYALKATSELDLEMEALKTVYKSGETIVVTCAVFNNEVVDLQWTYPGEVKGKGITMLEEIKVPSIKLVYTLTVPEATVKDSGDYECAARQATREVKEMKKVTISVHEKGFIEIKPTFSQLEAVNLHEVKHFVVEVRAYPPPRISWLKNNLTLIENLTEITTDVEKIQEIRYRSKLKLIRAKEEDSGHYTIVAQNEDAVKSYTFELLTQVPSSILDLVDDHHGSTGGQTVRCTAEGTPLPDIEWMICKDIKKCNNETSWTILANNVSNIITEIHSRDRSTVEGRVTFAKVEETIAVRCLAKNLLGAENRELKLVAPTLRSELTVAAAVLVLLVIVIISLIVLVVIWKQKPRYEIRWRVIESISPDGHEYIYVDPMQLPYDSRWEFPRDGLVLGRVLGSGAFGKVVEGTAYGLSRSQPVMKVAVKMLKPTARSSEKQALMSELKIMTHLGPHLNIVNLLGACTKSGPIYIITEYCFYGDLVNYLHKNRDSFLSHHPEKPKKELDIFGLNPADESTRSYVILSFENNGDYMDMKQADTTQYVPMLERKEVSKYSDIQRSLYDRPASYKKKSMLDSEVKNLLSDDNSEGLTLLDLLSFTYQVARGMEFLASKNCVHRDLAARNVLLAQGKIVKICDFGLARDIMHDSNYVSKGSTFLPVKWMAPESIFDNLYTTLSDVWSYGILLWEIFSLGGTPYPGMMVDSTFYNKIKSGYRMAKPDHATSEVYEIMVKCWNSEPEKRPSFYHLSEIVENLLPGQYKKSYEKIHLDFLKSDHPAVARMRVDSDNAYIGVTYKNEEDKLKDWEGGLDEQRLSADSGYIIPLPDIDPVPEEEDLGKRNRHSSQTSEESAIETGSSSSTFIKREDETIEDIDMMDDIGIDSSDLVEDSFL
Chain of Vascular endothelial growth factor receptor 3 (P35916 whole entry): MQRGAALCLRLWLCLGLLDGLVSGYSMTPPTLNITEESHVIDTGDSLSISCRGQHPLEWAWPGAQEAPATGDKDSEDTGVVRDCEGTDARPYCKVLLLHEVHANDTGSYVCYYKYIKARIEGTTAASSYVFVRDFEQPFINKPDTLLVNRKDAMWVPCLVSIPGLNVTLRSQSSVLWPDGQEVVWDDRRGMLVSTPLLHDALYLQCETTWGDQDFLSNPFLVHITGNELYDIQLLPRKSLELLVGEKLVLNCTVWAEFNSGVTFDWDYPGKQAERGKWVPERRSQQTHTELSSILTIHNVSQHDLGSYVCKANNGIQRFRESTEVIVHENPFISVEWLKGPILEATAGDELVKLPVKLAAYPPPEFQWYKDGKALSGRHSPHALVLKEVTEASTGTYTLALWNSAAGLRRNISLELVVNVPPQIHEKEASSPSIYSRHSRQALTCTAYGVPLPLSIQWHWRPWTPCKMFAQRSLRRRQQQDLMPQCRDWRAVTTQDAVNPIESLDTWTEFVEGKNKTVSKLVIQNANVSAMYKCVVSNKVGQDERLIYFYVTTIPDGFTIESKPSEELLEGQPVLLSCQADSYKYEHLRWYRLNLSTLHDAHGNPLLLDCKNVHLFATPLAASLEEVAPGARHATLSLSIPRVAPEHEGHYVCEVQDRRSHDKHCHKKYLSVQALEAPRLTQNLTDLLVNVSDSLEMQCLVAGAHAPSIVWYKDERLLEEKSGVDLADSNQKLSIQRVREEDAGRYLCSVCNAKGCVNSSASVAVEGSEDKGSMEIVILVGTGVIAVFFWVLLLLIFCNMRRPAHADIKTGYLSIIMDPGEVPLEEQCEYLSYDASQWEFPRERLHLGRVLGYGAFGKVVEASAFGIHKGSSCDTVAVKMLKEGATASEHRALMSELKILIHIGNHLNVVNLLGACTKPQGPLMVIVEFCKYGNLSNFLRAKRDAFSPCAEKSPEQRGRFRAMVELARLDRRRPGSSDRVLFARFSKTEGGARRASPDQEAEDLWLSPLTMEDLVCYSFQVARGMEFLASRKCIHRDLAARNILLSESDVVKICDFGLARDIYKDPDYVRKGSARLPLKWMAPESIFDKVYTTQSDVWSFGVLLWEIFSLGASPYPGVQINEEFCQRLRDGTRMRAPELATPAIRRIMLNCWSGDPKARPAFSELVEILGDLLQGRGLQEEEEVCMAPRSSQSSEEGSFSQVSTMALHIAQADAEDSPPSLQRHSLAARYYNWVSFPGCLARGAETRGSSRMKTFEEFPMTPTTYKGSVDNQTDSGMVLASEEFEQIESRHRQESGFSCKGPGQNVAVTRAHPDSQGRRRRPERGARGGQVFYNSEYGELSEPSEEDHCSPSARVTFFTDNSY
Chain of Angiopoietin-1 receptor (Q02763 whole entry): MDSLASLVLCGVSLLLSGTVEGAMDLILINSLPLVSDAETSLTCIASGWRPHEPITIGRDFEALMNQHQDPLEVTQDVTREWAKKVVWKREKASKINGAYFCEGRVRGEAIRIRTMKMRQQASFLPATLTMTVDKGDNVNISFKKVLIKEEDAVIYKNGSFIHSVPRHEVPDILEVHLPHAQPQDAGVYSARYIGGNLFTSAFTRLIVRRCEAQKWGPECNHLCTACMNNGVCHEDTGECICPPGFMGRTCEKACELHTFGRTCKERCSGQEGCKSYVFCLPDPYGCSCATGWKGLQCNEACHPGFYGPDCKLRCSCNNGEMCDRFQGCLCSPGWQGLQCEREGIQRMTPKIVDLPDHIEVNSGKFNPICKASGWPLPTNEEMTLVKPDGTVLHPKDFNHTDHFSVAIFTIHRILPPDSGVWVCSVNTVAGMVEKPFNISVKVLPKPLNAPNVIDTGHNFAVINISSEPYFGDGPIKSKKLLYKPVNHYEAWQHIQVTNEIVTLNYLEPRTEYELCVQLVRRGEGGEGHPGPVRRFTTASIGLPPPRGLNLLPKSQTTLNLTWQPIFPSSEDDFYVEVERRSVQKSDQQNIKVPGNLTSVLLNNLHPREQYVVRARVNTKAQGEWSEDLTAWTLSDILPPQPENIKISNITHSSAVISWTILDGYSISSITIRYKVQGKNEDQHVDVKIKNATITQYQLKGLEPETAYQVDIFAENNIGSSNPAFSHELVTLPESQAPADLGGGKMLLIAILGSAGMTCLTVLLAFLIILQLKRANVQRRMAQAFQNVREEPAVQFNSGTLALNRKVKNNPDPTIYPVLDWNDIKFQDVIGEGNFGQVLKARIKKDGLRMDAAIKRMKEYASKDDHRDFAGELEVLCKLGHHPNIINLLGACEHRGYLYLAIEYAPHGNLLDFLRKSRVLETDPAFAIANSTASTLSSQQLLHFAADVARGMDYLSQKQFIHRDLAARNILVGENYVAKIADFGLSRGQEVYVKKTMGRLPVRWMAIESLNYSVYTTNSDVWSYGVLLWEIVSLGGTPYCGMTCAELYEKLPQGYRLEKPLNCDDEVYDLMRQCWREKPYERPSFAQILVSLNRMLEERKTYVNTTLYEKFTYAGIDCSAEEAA
Chain of Fibroblast growth factor receptor 1 (P11362 whole entry): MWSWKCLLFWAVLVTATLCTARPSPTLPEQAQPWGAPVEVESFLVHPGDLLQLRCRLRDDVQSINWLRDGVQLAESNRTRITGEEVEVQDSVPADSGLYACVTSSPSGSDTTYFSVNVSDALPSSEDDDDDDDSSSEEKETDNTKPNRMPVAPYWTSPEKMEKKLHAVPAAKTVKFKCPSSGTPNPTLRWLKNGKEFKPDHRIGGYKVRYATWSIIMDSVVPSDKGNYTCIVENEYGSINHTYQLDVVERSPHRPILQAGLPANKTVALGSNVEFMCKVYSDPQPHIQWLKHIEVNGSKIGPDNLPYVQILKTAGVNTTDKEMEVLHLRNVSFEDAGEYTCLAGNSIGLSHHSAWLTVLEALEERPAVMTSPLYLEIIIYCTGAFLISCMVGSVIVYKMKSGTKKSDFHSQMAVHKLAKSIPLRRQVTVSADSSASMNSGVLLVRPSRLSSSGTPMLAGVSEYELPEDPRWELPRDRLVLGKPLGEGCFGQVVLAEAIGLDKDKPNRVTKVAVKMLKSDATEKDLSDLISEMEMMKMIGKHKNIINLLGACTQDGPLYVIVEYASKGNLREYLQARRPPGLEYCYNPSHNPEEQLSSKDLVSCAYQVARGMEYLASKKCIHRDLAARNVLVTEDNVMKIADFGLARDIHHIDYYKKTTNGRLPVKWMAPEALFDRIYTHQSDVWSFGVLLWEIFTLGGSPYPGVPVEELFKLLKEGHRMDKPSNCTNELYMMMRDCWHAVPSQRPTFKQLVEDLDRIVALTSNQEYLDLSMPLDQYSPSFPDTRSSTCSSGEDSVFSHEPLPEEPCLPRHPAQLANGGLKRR
Chain of Cyclin-dependent kinase 1 (P06493 whole entry): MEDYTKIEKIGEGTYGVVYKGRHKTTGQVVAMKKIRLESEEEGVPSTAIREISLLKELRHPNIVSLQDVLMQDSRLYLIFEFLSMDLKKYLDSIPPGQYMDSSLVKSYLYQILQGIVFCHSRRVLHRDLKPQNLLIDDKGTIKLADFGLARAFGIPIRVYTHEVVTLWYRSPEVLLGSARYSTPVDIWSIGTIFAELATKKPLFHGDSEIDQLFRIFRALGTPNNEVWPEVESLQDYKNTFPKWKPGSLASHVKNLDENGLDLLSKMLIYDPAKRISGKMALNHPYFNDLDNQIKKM

Usually IC50 stands for the point on the concentration scale where inhibition reaches its midpoint. Read a low IC50 as inhibition by little substance. In turn, `Cc1ccc(NC(=O)Nc2ccc(Nc3ncnc4cc(OCC5CCN(C)CC5)ccc34)cc2)cc1Br` displayed an IC50 in series [1] of 196 nM. Same read-out and setting: under `CN1CCC(COc2ccc3c(Nc4ccc(NC(=O)Nc5cccc(F)c5)c(F)c4)ncnc3c2)CC1` stands 67 nM; under `CN1CCC(COc2ccc3c(Nc4ccc(NC(=O)Nc5ccc(Cl)c(C(F)(F)F)c5)cc4)ncnc3c2)CC1`, 92 nM. Consider `CN1CCC(COc2ccc3c(Nc4ccc(NC(=O)Nc5cccc(F)c5)cc4)ncnc3c2)CC1`, for which the half-maximal inhibitory concentration (IC50) in series [2] was 5.5 nM; in series [1], 52 nM; in series [3] it was 1920 nM; in series [4], 9.6 nM; in [5], 1360 nM; in series [6], greater than 10000 nM. The IC50 is greater than 10000 nM in series [7], greater than 10000 nM in [8], 8710 nM in series [9] and 10000 nM in [10]. For the same compound, the inhibition in vivo at 20 mg/kg in series [11] turned out to be 25.6%. For the same compound, in series [12], the inhibition in vivo at 50 mg/kg was determined as 61.4%. Moreover, the inhibition in vivo at 100 mg/kg in [13] was found to be 83.6%. In addition, the Activity result in [14] and in [15] was “Non-toxic” in each case. In addition, the TGI entry in [16] is “Dose-dependent effect”. For the compound `CN1CCC(COc2ccc3c(Nc4ccc(NC(=O)Nc5cccc(F)c5)c(Cl)c4)ncnc3c2)CC1`, the concentration for half-maximal inhibition (IC50) in series [1] was determined as 132 nM.

`CCNC(=O)Nc1ccc(Nc2ncnc3cc(OCC4CCN(C)CC4)ccc23)cc1` had an IC50 in series [1] of 587 nM. With `CN1CCC(COc2ccc3c(Nc4ccc(NC(=O)NC5CC5)cc4)ncnc3c2)CC1`, the IC50 in series [1] was determined as 324 nM. Still for that read-out and setting: under `CN1CCC(COc2ccc3c(Nc4ccc(CC(=O)Nc5ccc(F)c(F)c5)cc4)ncnc3c2)CC1` stands 308 nM. Still for that read-out and setting: under `CN1CCC(COc2ccc3c(Nc4ccc(CC(=O)Nc5cccc(F)c5)cc4)ncnc3c2)CC1` stands 237 nM; under `COc1cc2c(Nc3ccc(NC(=O)Nc4cccc(F)c4)c(F)c3)ncnc2cc1OCC1CCN(C)CC1`, 185 nM. `COc1cc2c(Nc3ccc(NC(=O)Nc4cccc(F)c4)cc3)ncnc2cc1OCC1CCN(C)CC1`: in series [1], 179 nM corresponded to half-maximal inhibition (IC50).

Compound `CN1CCC(COc2ccc3c(Nc4ccc(CC(=O)Nc5ccc(Cl)c(C(F)(F)F)c5)cc4)ncnc3c2)CC1` gave an IC50 in series [1] of 258 nM. The term logP denotes a log measure of how a compound divides between an organic and an aqueous phase. As to `CNC(=O)c1cc(Oc2ccc(NC(=O)Nc3ccc(Cl)c(C(F)(F)F)c3)cc2)ccn1` [SORAFENIB], the logP in series [17] is 5. With `COc1cc2c(Nc3ccc(Br)cc3F)ncnc2cc1OCC1CCN(C)CC1` [VANDETANIB], in series [1], the IC50 is 187 nM. Also, the solubility result in [18] is reported as “soluble”.

In the case of `CN1CCC(COc2ccc3c(Nc4ccc(NC(=O)Nc5ccc(F)c(F)c5)cc4)ncnc3c2)CC1`, in [1], half-maximal inhibition (IC50) required 89 nM. On the same count and under the same terms, under `CN1CCC(COc2ccc3c(Nc4ccc(NC(=O)Nc5ccc(Br)cc5F)cc4)ncnc3c2)CC1` stands 233 nM.

As a reminder, the pKa is the negative logarithm of the acid dissociation constant. A high value points to a weaker acid or stronger base. In series [19], `CN1CCCCC1` registered a pKa of 8.1.
